Test results from article PMC8796305 (ACS Central Science, 2022).

Assay: Human plasma stability assay
Format: in vitro ADME
Conditions: 37 °C
Method in brief: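 Lyophilised human plasma reconstituted in sterile water, stored in aliquots at −80 °C, and thawed at room temperature (three aliquots per compound). Each aliquot spiked with test compound from a 2 mM DMSO stock; Angiotensin I as positive control. Incubated at 37 °C. Samples taken at […], quenched with water/acetonitrile, centrifuged (17 000g, 4 °C, 1 h), and supernatants concentrated.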

Which “Time to complete degradation in human plasma” value does the source give for “Angiotensin I (DRVYIHPFHL; Angiotensin-1; UniProt P01019 25-34, looked up)” here?
Its value is at most 4 h.
